Data taken from ChEMBL document CHEMBL1156133, “Losartan-antioxidant hybrids: novel molecules for the prevention of hypertension-induced cardiovascular damage” (J Med Chem, 2009).
Activity calls are given as the source filed them. The calls are words filed in the database; no cut-off is given here.

How the values were obtained:
Rattus norvegicus [1] = test: Antihypertensive activity in Wistar rat assessed as decrease in L-NAME-induced collagen 1 level in vessel walls at 10 mg/kg/day, po for 4 weeks in presence of losartan; format: functional, organism-based
How it was run: (§1)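 Male Wistar rats on L-NAME in drinking water (20 mg/kg/day) for 8 weeks, treatments in drinking water for the last 4 weeks. Thoracic aorta lysates run on SDS-PAGE and Western blotted for collagen type I, fibronectin or HNE-lysine, with β-tubulin as loading control; ECL detection, densitometry. Expressed as percent of basal; mean ± SEM of 10 experiments.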

Rattus norvegicus [2] = test: Antihypertensive activity in Wistar rat assessed as change in blood calcium level at 10 mg/kg/day, po measured after 8 weeks in presence of losartan; format: functional
Rattus norvegicus [3] = test: Antihypertensive activity in Wistar rat assessed as change in blood LDH level at 10 mg/kg/day, po measured after 8 weeks; format: functional
Rattus norvegicus [4] = test: Antihypertensive activity in Wistar rat assessed as change in blood urea level at 10 mg/kg/day, po measured after 8 weeks; format: functional
How it was run: (§2)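 Two-month-old male Wistar rats given L-NAME in drinking water (20 mg/kg/day) for 8 weeks; from week 4, test treatments also in drinking water daily (12.00-18.00 h). Sacrificed under halothane anesthesia at 8 weeks; serum biochemical parameters measured by automatic analyzer. Mean ± SEM of 10 rats; nonparametric statistics.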

Rattus norvegicus [5] = test: Antihypertensive activity in Wistar rat assessed as change in blood calcium level at 10 mg/kg/day, po measured after 8 weeks; format: functional
Rattus norvegicus [6] = test: Antihypertensive activity in Wistar rat assessed as change in blood cholesterol level at 10 mg/kg/day, po measured after 8 weeks; format: functional
Rattus norvegicus [7] = test: Antihypertensive activity in Wistar rat assessed as change in blood ALT level at 10 mg/kg/day, po measured after 8 weeks; format: functional
Rattus norvegicus [8] = test: Antihypertensive activity in Wistar rat assessed as change in blood AST level at 10 mg/kg/day, po measured after 8 weeks in presence of losartan; format: functional
Rattus norvegicus [9] = test: Antihypertensive activity in Wistar rat assessed as change in blood ALT level at 10 mg/kg/day, po measured after 8 weeks in presence of losartan; format: functional
Rattus norvegicus [10] = test: Antihypertensive activity in Wistar rat assessed as change in blood urea level at 10 mg/kg/day, po measured after 8 weeks in presence of losartan; format: functional; how it was run: as §2
Rattus norvegicus [11] = test: Antihypertensive activity in Wistar rat assessed as change in blood triglyceride level at 10 mg/kg/day, po measured after 8 weeks in presence of losartan; format: functional; how it was run: as §2
Rattus norvegicus [12] = test: Plasma concentration in po dosed Wistar rat assessed as EXP-3174 level after 4 weeks in presence of losartan; format: ADME, organism-based; conditions: in vivo, 672 h
How it was run: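 Separate groups of Wistar rats dosed in drinking water for 4 weeks (n = 4-6 per group), then sacrificed and plasma analyzed by HPLC-MS/MS (triple quadrupole, electrospray), isocratic MeOH/water with 0.1% formic acid, 40 °C. Two plasma samples per animal; mean ± SEM.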

Rattus norvegicus [13] = test: Antihypertensive activity in Wistar rat assessed as decrease in L-NAME-induced HNE-lysine accumulation in vessel walls at 10 mg/kg/day, po for 4 weeks in presence of losartan; format: functional, organism-based; how it was run: as §1
Rattus norvegicus [14] = test: Antihypertensive activity in Wistar rat assessed as change in blood triglyceride level at 10 mg/kg/day, po measured after 8 weeks; format: functional; how it was run: as §2
Rattus norvegicus [15] = test: Antihypertensive activity in Wistar rat assessed as change in blood creatinine level at 10 mg/kg/day, po measured after 8 weeks in presence of losartan; format: functional; how it was run: as §2
Rattus norvegicus [16] = test: Antihypertensive activity in Wistar rat assessed as change in blood LDH level at 10 mg/kg/day, po measured after 8 weeks in presence of losartan; format: functional
Rattus norvegicus [17] = test: Antihypertensive activity in Wistar rat assessed as change in blood Na+ level at 10 mg/kg/day, po measured after 8 weeks in presence of losartan; format: functional
Rattus norvegicus [18] = test: Antihypertensive activity in Wistar rat assessed as change in blood protein level at 10 mg/kg/day, po measured after 8 weeks in presence of losartan; format: functional; how it was run: as §2
Rattus norvegicus [19] = test: Antihypertensive activity in Wistar rat assessed as change in blood glucose level at 10 mg/kg/day, po measured after 8 weeks in presence of losartan; format: functional; how it was run: as §2
Rattus norvegicus [20] = test: Antihypertensive activity in Wistar rat assessed as change in blood […] level at 10 mg/kg/day, po measured after 8 weeks; format: functional
Rattus norvegicus [21] = test: Antihypertensive activity in Wistar rat assessed as change in blood […] level at 10 mg/kg/day, po measured after 8 weeks in presence of losartan; format: functional
Rattus norvegicus [22] = test: Antihypertensive activity in Wistar rat assessed as change in blood cholesterol level at 10 mg/kg/day, po measured after 8 weeks in presence of losartan; format: functional
Rattus norvegicus [23] = test: Antihypertensive activity in Wistar rat assessed as change in blood protein level at 10 mg/kg/day, po measured after 8 weeks; format: functional; how it was run: as §2
Rattus norvegicus [24] = test: Antihypertensive activity in Wistar rat assessed as change in blood creatinine level at 10 mg/kg/day, po measured after 8 weeks; format: functional; how it was run: as §2
Rattus norvegicus [25] = test: Antihypertensive activity in Wistar rat assessed as change in blood Na+ level at 10 mg/kg/day, po measured after 8 weeks; format: functional
Rattus norvegicus [26] = test: Antihypertensive activity in Wistar rat assessed as decrease in L-NAME-induced fibronectin content in vessel walls at 10 mg/kg/day, po for 4 weeks in presence of losartan; format: functional, organism-based; how it was run: as §1
Rattus norvegicus [27] = test: Antihypertensive activity in Wistar rat assessed as change in blood glucose level at 10 mg/kg/day, po measured after 8 weeks; format: functional; how it was run: as §2
Rattus norvegicus [28] = test: Antihypertensive activity in Wistar rat assessed as change in blood AST level at 10 mg/kg/day, po measured after 8 weeks; format: functional

For `O=C(O)CCc1ccc(O)c(O)c1` [DIHYDROCAFFEIC ACID], the Activity (Rattus norvegicus [1]) was “Active”, the Activity (Rattus norvegicus [2]) was 8.5 mg/dL and the Activity (Rattus norvegicus [3]) was 591 IU/L. It also gave an Activity (Rattus norvegicus [4]) of 27 mg/dL, an Activity (Rattus norvegicus [5]) of 8.8 mg/dL and an Activity (Rattus norvegicus [6]) of 58 mg/dL. It also gave an Activity (Rattus norvegicus [7]) of 24 IU/L, an Activity (Rattus norvegicus [8]) of 93 IU/L and an Activity (Rattus norvegicus [9]) of 22 IU/L. It also gave an Activity (Rattus norvegicus [10]) of 24 mg/dL, an Activity (Rattus norvegicus [11]) of 69 mg/dL and a concentration (Rattus norvegicus [12]) of 19.4 nM. For the same compound, the Activity (Rattus norvegicus [13]) was “Active”, the Activity (Rattus norvegicus [14]) was 70 mg/dL and the Activity (Rattus norvegicus [15]) was 0.44 mg/dL. For the same compound, the Activity (Rattus norvegicus [16]) was 610 IU/L, the Activity (Rattus norvegicus [17]) was 148 mmol/L and the Activity (Rattus norvegicus [18]) was 4 g/dL. For the same compound, the Activity (Rattus norvegicus [19]) was 168 mg/dL, the Activity (Rattus norvegicus [20]) was 4.1 mmol/L and the Activity (Rattus norvegicus [21]) was 4.2 mmol/L. It also gave an Activity (Rattus norvegicus [22]) of 54 mg/dL, an Activity (Rattus norvegicus [23]) of 5.2 g/dL and an Activity (Rattus norvegicus [24]) of 0.47 mg/dL. For the same compound, the Activity (Rattus norvegicus [25]) was 148 mmol/L, the Activity (Rattus norvegicus [26]) was “Active” and the Activity (Rattus norvegicus [27]) was 170 mg/dL. The Activity (Rattus norvegicus [28]) was 77 IU/L.
